Assay [1] deals with T1, Acetylcholinesterase (Electrophorus electricus, UniProt O42275). Description: Inhibition of Electrophorus electricus AChE using acetylthiocholine iodide as substrate pretreated for 10 mins followed by substrate addition measured at 12 secs interval for 5 mins by Ellman's method.
Assay [2] in a line: Selectivity ratio of IC50 for equine serum BuChE to IC50 Electrophorus electricus AChE.
Assay [3] is described as follows: Metal chelating activity assessed as absorption maximum for compound-Cu2+ complex formation at 75 uM after 30 mins by UV-Vis spectrophotometric method (reference value: 237.2 nanometer). In kind it is functional. An outline of the steps:
(§1)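 UV-Vis spectra in ethanol of compound at 75 µM alone or after 30 min incubation with CuSO4, FeSO4, FeCl3 or ZnCl2 (150 µM). Absorption maxima recorded.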

The nature of assay [4]: Antioxidant activity assessed as DPPH radical scavenging activity measured after 30 mins. In kind it is functional. In a few lines: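 DPPH scavenging: compound at 12.5, 25, 50 and 100 µM in ethanol (4 mL) mixed with 1 mL of 0.5 mM DPPH in ethanol. Shaken 30 min at room temperature, absorbance read at 517 nm. % inhibition = (A control − A sample)/A control × 100. Run in triplicate; EC50 obtained by linear regression of mean values.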

For assay [5], the target named is Acetylcholinesterase (Electrophorus electricus) (UniProt O42275). In words: Inhibition of Electrophorus electricus AChE at 30 uM using acetylthiocholine iodide as substrate pretreated for 10 mins followed by substrate addition measured at 12 secs interval for 5 mins by Ellman's method relative to control. An outline of the steps:
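Enzyme (0.5 U/mL) with DTNB (10 mM) in 0.1 M sodium phosphate pH 7.4; compound at 30 μM preincubated 10 min, then acetylthiocholine or butyrylthiocholine iodide added ([…]); A412 read every 12 s for 5 min. Velocity as percent of vehicle control; means and pooled SD from 2-4 experiments in triplicate. DMSO ≤0.2% final.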

For assay [6], the system named is SH-SY5Y. In words: Neuroprotective activity in human SH-SY5Y cells assessed as reduction in amyloid beta (1 to 42)-induced early vacuole formation at 20 uM after 4 hrs by MTT dye based microscopic method. The class given is functional, cell-based. An outline of the steps: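 SH-SY5Y cells seeded at 3 x 10^4 cells/well, grown 24 h. Treated with compound (20 µM) plus Aβ1-42 oligomers (10 µM) for 4 h at 37 °C. Oligomers were prepared from HFIP-treated, DMSO-dissolved peptide and checked by TEM. MTT (5 mg/mL in PBS) added for 2 h. Cells inspected by light microscopy for needle-like exocytosed formazan crystals.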
On the technique in general: Tetrazolium assays rely on reduction of a dye to a coloured formazan, in cell work by metabolically active cells.

Assay [7] deals with SH-SY5Y. Description: Antioxidant activity in human SH-SY5Y cells assessed as reduction in H2O2-induced reactive oxygen species formation at 20 uM pretreated for 24 hrs followed by H2O2 addition measured after 30 mins DCFH-DA probe based fluorescence assay. In kind it is functional, cell-based. An outline of the steps: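 SH-SY5Y cells treated 24 h with compound (20 µM in figure), then exposed to 100 µM H2O2 for 30 min. Intracellular ROS read with DCFH-DA probe (10 µg/mL, 30 min preload) at ex 485/em 535 nm. Expressed as % of control cells; mean ± SD, three independent experiments.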

Assay [8] has as its system Mus musculus. Description: Antinociceptive activity in carrageenan-induced Swiss mouse model of mechanical hyperalgesia at 100 umol/kg, po pretreated for 1 hr followed by carrageenan challenge measured at 3 hrs post dose by Von Frey filament assay. The class given is functional, organism-based. In a few lines: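 Male Swiss mice (n=8) dosed orally with 100 µmol/kg or vehicle 1 h before intraplantar carrageenan (100 µg/paw). Mechanical threshold measured by up-and-down Von Frey method after 60 min acclimation on a wire screen. Started at 0.4 g filament, ≥6 trials at 10 s intervals, about 4 s per application. Reported as mean threshold in grams ± SEM.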

Assay [9] deals with SH-SY5Y. In words: Neuroprotective activity in human SH-SY5Y cells assessed as reduction in amyloid beta (1 to 42)-induced reactive oxygen species formation at 20 uM after 3 hrs by DHE probe based fluorescence microscopic method. In kind it is functional, cell-based. In a few lines:
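SH-SY5Y cells on 8-well slides (1x10^4/well, 24 h) treated 3 h with compound (20 µM) and Aβ1-42 oligomers (10 µM) at 37 °C. Stained with dihydroethidium (10 µM, 30 min, dark), then 1 h in serum-free DMEM. Fluorescence imaged by microscopy; four random fields of 50–100 cells quantified in arbitrary units.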

In a further assay the target is Cholinesterase (Equus caballus, UniProt P81908). In words: Inhibition of equine serum BuChE using butyrylthiocholine iodide as substrate pretreated for 10 mins followed by substrate addition measured at 12 secs interval for 5 mins by Ellman's method. An outline of the steps: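 Ellman assay in 0.1 M sodium phosphate pH 7.4, enzyme 0.5 U/mL, DTNB 10 mM; concentration series preincubated 10 min before butyrylthiocholine iodide ([…]); A412 over 5 min at 12 s intervals. IC50 from fitted concentration-response curves, geometric mean of independent experiments, each in triplicate; DMSO ≤0.2% final.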
Cholinesterase, sequence (P81908 whole entry): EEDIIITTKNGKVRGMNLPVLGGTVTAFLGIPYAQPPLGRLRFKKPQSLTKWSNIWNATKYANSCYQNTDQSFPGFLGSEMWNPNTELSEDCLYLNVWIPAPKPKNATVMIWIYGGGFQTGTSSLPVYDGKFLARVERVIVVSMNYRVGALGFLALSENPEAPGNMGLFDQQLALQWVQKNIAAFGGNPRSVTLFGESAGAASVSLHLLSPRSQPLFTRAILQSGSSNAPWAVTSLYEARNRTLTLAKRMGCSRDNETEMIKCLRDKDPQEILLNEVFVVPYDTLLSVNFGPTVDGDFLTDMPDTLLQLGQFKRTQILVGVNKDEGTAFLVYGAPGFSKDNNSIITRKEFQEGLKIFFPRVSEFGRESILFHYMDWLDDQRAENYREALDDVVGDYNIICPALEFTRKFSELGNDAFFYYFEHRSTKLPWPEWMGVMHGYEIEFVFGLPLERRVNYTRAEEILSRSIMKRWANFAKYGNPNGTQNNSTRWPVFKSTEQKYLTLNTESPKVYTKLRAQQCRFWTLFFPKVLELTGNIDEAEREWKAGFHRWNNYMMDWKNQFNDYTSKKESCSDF
(In general: Ellman's reagent forms a yellow product with free thiols.)

Assay [10] relates to Mus musculus. In words: In vivo inhibition of COX-1 activity in carrageenan-induced Swiss mouse serum at 100 umol/kg, po pretreated for 1 hr followed by carrageenan challenge after 3 hrs by ELISA relative to control. In kind it is functional. In a few lines:
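Male Swiss mice given oral drug (100 µmol/kg) or vehicle 1 h before intraplantar carrageenan (legend: 400 µg/paw). At 3 h, animals anaesthetised with chloral hydrate and cardiac blood taken. Serum separated (1500 rpm, 20 min) and frozen at -70 °C. COX-1, COX-2 and 5-LOX measured by specific sandwich ELISA at 450 nm. Expressed as % enzymatic activity, mean ± SEM, n=8.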
For orientation: ELISA stands for enzyme-linked immunosorbent assay.

Assay [11] concerns Mus musculus. Description: Antiinflammatory activity in formalin-induced nociception Swiss mouse model assessed as reduction in time spent licking formalin injected hind paw during inflammatory phase at 100 umol/kg, po pretreated for 1 hr followed by formalin challenge measured after 20 to 30 mins. In kind it is functional, organism-based. In a few lines: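 Male Swiss mice (22-28 g), n=8 per group, given oral vehicle (saline + DMSO 2%) or 100 µmol/kg 1 h before formalin (5% in 0.9% saline, 20 µl) into the right hind paw sub-plantar region. Morphine 39 µmol/kg i.p. was given 30 min before. Paw-licking time recorded at 0–5 min (neurogenic phase) and 20–30 min (inflammatory phase).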

Assay [12] is described as follows: Metal chelating activity assessed as compound-Fe3+ complex formation at 75 uM after 30 mins by UV-Vis spectrophotometric method. In kind it is functional. An outline of the steps: as §1
The target of assay [13] is T1, Acetylcholinesterase. Description: Non-competitive inhibition of Electrophorus electricus AChE using acetylthiocholine iodide as substrate pretreated for 10 mins followed by substrate addition measured at 12 secs interval for 5 mins by Ellman's method.
Assay [14] relates to Mus musculus. In words: Anti-inflammatory activity in Swiss mouse model of LPS-induced peritonitis assessed as inhibition of leukocyte migration at 100 umol/kg, po pretreated for 30 mins followed by LPS challenge measured after 4 hrs by Neubauer chamber method. In kind it is functional, organism-based. In a few lines: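 Adult male Swiss mice (22-28 g), n=8 per group, dosed orally with 100 µmol/kg or vehicle (saline + DMSO 2%). 30 min later E. coli 026:B6 LPS, 100 µg/kg i.p. in sterile saline. Killed at 4 h by halothane overdose. Peritoneum lavaged with 10 ml PBS containing 0.5% sodium citrate. Total leukocytes counted in a Neubauer chamber, expressed as cells per cavity, mean ± SEM.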

The structures appear in SMILES notation. The source made the active and inactive calls.

T1 sequence (O42275 whole entry): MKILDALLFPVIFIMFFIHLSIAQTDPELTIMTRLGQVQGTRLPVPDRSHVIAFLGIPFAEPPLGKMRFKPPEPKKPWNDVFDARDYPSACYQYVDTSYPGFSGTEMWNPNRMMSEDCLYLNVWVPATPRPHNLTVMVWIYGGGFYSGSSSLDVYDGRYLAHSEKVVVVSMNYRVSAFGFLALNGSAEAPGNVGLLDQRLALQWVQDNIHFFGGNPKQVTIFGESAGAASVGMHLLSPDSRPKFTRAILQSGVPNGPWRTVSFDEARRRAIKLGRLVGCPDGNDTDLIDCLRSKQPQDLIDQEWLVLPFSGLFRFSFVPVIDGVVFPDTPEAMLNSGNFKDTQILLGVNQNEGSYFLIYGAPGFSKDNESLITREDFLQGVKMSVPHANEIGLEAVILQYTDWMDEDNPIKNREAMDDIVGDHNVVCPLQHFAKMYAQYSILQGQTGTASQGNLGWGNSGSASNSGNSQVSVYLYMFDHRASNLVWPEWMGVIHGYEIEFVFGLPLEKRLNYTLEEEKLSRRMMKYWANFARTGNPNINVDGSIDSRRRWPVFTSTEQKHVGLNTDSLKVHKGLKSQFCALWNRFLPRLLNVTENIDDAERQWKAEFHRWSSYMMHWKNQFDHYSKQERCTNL
Acetylcholinesterase (Electrophorus electricus), sequence (O42275 24-633 limits assumed): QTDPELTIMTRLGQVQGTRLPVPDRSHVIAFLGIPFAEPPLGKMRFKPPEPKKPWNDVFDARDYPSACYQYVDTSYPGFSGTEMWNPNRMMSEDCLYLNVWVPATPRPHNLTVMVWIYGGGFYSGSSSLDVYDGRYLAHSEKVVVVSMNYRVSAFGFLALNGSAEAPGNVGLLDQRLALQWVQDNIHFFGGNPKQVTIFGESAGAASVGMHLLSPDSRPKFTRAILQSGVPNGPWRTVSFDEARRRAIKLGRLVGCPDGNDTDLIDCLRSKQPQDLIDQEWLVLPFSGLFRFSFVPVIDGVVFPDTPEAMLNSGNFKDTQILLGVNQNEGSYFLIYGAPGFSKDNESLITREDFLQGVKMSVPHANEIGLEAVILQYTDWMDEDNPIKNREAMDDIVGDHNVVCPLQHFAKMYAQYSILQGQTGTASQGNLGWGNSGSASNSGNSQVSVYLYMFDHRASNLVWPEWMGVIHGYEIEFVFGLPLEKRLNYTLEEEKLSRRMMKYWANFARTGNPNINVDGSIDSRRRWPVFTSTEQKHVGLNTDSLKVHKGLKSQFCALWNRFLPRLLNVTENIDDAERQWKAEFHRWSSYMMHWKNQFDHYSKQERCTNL

Consider `COc1cc(/C=C/C(=O)OCC2CCN(Cc3ccccc3)CC2)ccc1O`, for which the figures for the IC50 at Acetylcholinesterase [1] and on Cholinesterase were 0.46 µM and 25 µM, respectively. Moreover, the Ratio IC50 in assay [2] was 53. In assay [3], the Activity worked out at 248 nm. Besides, the EC50 in [4] stood at 49.4 µM. Moreover, the inhibition in assay [5] is 50%. Also, the outcome (in the assay on SH-SY5Y [6]; in [12]) was inactive. Also, the result with SH-SY5Y [7], with Mus musculus [8], with SH-SY5Y [9] and with Mus musculus [11] was Active. Also, the inhibition in vivo at 100 µmol/kg in the assay with Mus musculus [10] came to 40%. For the same molecule, at Acetylcholinesterase [13], the inhibition constant (Ki) was 1.04 µM. In the assay on Mus musculus [14], the inhibition entry is “Active”.

As a reminder, the IC50 is the concentration that inhibits the measured activity by half. Broadly, the EC50 is the concentration that produces a half-maximal response. For orientation: inhibition means the relative decrease from the control value, in per cent. As usually defined, the inhibition in vivo is the drop in the measured response relative to a control, in per cent. The term Ki denotes the dissociation constant of the complex between target and ligand, obtained from inhibition or displacement.

The values are drawn from ChEMBL document CHEMBL4038269, “Design, synthesis and evaluation of novel feruloyl-donepezil hybrids as potential multitarget drugs for the treatment of Alzheimer's disease” (Eur J Med Chem, 2017).
